# MsrA inhibitor: bovine MsrA enzyme inhibitors, primary screen, biochemical, absorbance, HTS; Methionine sulfoxide reductase A (Bos taurus); purified bovine MsrA, absorbance read-out; inhibition, % at 15.5 µM; 360,000 compounds, 0.75% hits; AID 651718, 2012; in the data active = inhibition above about 4.5%;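 note: 0% = vehicle wells with enzyme and 100% = reference inhibitor wells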
# PKA-R1A act: activators of PKA-R1A holoenzyme, primary screen, biochemical, fluorescence polarization, Cy5-IP20, bovine R1A, mouse PKAc. cAMP-dependent protein kinase type I-alpha regulatory subunit (Bos taurus) + …. PKA-R1A dissociation; scaled: DMSO 0%, 113 µM cGMP 100%. activation, % at 11.4 µM. 340,000 compounds, 0.083% hits;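 active = percent activation above the mean of all tested compounds plus 3 SD, cut at about 19% in these data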;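 note: higher means more PKAc released from R1A so a rise in polarization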
# VIM-2 inhibitor: VIM-2 metallo-beta-lactamase inhibitors, primary screen, biochemical, epi-absorbance readout, Pseudomonas aeruginosa enzyme; purified VIM-2, nitrocefin hydrolysis, epi-absorbance fluorescence; inhibition, % at 5.6 µM; 290,000 compounds, 0.89% hits; AID 1527, 2009;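 active = inhibition above the mean of all tested compounds plus 3 SD, cutoff set per screening run, cut at about 7.5% in these data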;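 note: red hydrolysis product quenches plate fluorescence so inhibitors raise well fluorescence; 0% = enzyme with DMSO and 100% = DMSO without enzyme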
# bovine MsrA act: bovine MsrA enzyme activators, primary screen, biochemical, absorbance, HTS | purified bovine MsrA, absorbance read-out | AID 602163, 2012 | 360,000 compounds, 0.3% hits | Methionine sulfoxide reductase A (Bos taurus) | activation, % at 10.6 µM; in the data active = activation above about 7.5%;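 note: 0% = vehicle and 100% = reference activator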
# PKA-R2B act: activators of PKA-R2B holoenzyme, primary screen, biochemical, fluorescence polarization, Cy5-IP20, human; activation, % at 11.4 µM; 340,000 compounds, 0.079% hits; PKA-R2B holoenzyme dissociation; R2B truncated from residue 108, S112A mutant; 0% DMSO only, 100% 113 µM cGMP;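 active = activation above a cutoff set at the mean over all compounds plus 3 SD, cut at about 18% in these data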;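 note: higher means more holoenzyme dissociation and a rise in polarization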
# Target sequence (P31323 whole entry, looked up, other chains not shown, the tested form may be a part): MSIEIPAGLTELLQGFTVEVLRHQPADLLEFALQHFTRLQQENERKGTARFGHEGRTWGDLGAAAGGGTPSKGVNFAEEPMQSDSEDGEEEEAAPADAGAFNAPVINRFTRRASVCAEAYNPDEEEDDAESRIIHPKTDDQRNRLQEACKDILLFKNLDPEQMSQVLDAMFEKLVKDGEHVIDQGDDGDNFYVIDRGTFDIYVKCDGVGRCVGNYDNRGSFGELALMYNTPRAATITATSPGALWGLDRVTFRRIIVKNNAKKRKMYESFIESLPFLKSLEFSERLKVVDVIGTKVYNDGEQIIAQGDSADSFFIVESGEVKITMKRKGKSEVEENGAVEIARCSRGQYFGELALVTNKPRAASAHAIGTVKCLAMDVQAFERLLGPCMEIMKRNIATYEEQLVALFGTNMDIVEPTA
# IMP-1 inh: IMP-1 metallo-beta-lactamase inhibitors, primary screen, biochemical, epi-absorbance readout, Pseudomonas aeruginosa enzyme | metallo-beta-lactamase IMP-1 (Pseudomonas aeruginosa) | purified IMP-1, nitrocefin hydrolysis, epi-absorbance fluorescence | inhibition, % at 5.6 µM | 290,000 compounds, 0.45% hits;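 active = inhibition above the mean plus 3 SD of all compounds in the same screening run, cut at about 4.5% in these data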;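 note: 0% = IMP-1 with DMSO and 100% = DMSO wells lacking enzyme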
#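 System: Purified IMP-1 | Read-out basis: Percent enzyme inhibition | Controls: IMP-1 with DMSO as 0%, enzyme-free DMSO as 100% | Replicates: One well per compound | Doses: 5.6 µM nominal single concentration | Detection: Epi-absorbance fluorescence, 480 nm excitation, 530 nm emission | Incubation: 25 °C, 15 min preincubation, 25 min reaction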
# MsrA act confirm: bovine MsrA activators, retest, confirmation, biochemical, absorbance, HTS; shares compounds with bovine MsrA act; purified bovine MsrA, absorbance read-out; activation, % at 10.6 µM; 1,000 compounds, 12% hits; AID 602270, 2012; in the data active = activation above about 4%;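 note: enzyme coupled to thioredoxin and thioredoxin reductase with NADPH; 0% = vehicle wells and 100% = reference activator wells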
# * marks the source's active call; other numbers are inactive results; / = no result given. A selection: hits, their analogues and other compounds. The true share with any hit is near 2.1%.
SMILES,MsrA inhibitor,PKA-R1A act,VIM-2 inhibitor,bovine MsrA act,PKA-R2B act,IMP-1 inh,MsrA act confirm
COc1cc(S(=O)(=O)Nc2ccc(C)cc2)ccc1N=Cc1c(C)c(C#N)c(=O)n(C)c1O,3,/,-2,-7,/,-4,/
OC[C@@H](O)C(O)[C@@H](O)CO (stereo partly specified),-1,/,/,-1,/,/,/
C=CCOc1ccc(Oc2cc(C)nc(SC)n2)nn1,0,-14,0,13*,1,-3,-3
O=C1C(O)=C(O)C(=O)c2ccccc21,1,0,/,-8,-15,/,/
COc1ccc(N2CC(NC(=O)c3ccc4ccccc4c3)CC2=O)cc1OC (stereo unspecified),-1,-6,/,11*,4,/,-1
COc1cc(C(=O)NCC(=O)N/N=C/c2ccco2)cc(OC)c1OC,1,1,-2,-2,-3,-2,/
O=C(O)C1=CCCc2ccc(F)cc21,0,16,/,-3,5,/,/
CCCNC(=O)C1(C)CCCN(C(=O)Cc2ccc(OC)c(OC)c2)C1 (stereo unspecified),0,/,/,0,/,/,/
CCn1c2ccccc2c2nnc(SCC(=O)NC3CCS(=O)(=O)C3)nc21 (stereo unspecified),0,1,3,-2,-4,-4,/
O=C1CSCC(=O)N1c1ccccc1,1,4,-2,1,8,-4,/
C[C@@H]1CN([C@@H](C)CO)C(=O)c2cccc(NC(=O)Nc3ccccc3)c2O[C@H]1CN(C)C(=O)Nc1cccc2ccccc12,0,-5,/,-2,-10,/,/
O=C1Nc2c(Cl)cc(Cl)cc2C1=O,0,12,/,11*,-4,/,7.0*
Cc1ccccc1Nc1nc(N)nc(COC(=O)[C@@H](NC(=O)c2ccccc2Cl)C(C)C)n1,-2,9,/,8.1*,1,/,0
CCCCNC(=O)CN(Cc1ccco1)S(=O)(=O)c1ccc(C(C)=O)cc1,0,-6,/,11*,5,/,-2
Fc1ccccc1/C=N/n1c(COc2ccccc2)n[nH]c1=S,0,4,0,9.9*,3,1,1
CN1C(=O)[C@@]2(O[C@H]3c4ccccc4C=CN3C3=C2C(=O)CCC3)c2ccccc21,2,/,/,/,/,/,/
CCN(CC)c1ccc(/C=N/Nc2nc(C)cc(C)n2)cc1,3,/,-6,-5,/,-3,/
Cc1oc(=O)cc(OCc2ccccc2)c1C,0,-9,/,0,0,/,/
CC(=O)c1nccs1,/,-5,/,16*,-3,/,-2
CCc1ccc(C2CC(c3ccccc3Cl)Nc3nc(N)nn32)cc1 (stereo unspecified),1,0,-1,9.4*,1,-3,-1
O=C(NCC(c1ccco1)N1CCCC1)c1cc2ccccc2s1 (stereo unspecified),2,7,/,-3,-5,/,/
O=C1C(Cl)=C(NCc2ccco2)C(=O)c2ccccc21,1,-8,/,14*,-5,/,11*
COc1cc2c(c3c1c(=O)c1cccc(F)c1n3C)C=CC(C)(C)O2,0,/,/,/,/,/,/
CCCC1NC(=O)c2cccnc2-n2c1nc1ccc(Cl)cc1c2=O (stereo unspecified),0,3,/,-5,4,/,/
COC(=O)c1ccc(C2=NOC(C)(c3nnc(Cc4ccccc4)o3)C2)cc1 (stereo unspecified),0,-4,/,8.9*,-8,/,-1
SMILES,MsrA inhibitor,PKA-R1A act,VIM-2 inhibitor,bovine MsrA act,PKA-R2B act,IMP-1 inh,MsrA act confirm
COc1cc(SC)ccc1C(=O)OCC(=O)NC(=O)NC(C)C,0,-5,-3,7.9*,-1,-3,-3
C=C[C@@H]1c2cc(C)ccc2N(S(=O)(=O)c2ccc(C)cc2)[C@H](c2ccc(OC(C)=O)cc2)C1(C#N)C#N,1,2,/,-3,3,/,/
Cc1cccc2c1N(CCOc1ccccc1Cl)C(=O)C2=O,-1,-6,-4,8.0*,-2,-4,-1
CC(C)(C)c1ccc(-c2n[nH]c(=S)n2CC2CCCO2)cc1 (stereo unspecified),2,2,0,1,-4,-3,/
O=C(Nc1ccc2c(c1)OCCO2)Nc1ccc2c(c1)OCO2,0,-5,0,-3,-4,1,/
Oc1c(C=Nc2cccnc2)sc2ccccc12,0,1,1,-3,-10,-4,/
CC(=O)N1c2ccccc2Sc2ccc3ccccc3c21,1,-3,/,9.2*,-10,/,-3
Cc1cccc(/C=N/NC(=O)c2ccccc2OCc2cccc(Br)c2)n1,0,-7,1,1,-3,-2,/
CCCCn1c(N)c(N(Cc2ccccc2OC)C(=O)C(C)Oc2ccc(Br)cc2)c(=O)[nH]c1=O (stereo unspecified),-1,-9,/,-2,-2,/,/
CCC(=O)N1Cc2cc(C(=O)NCC(F)(F)F)nc(-c3cccc(-c4cncnc4)c3)c2[C@@H]1CCO,-2,/,/,8.2*,/,/,-5
CN1C(=O)N(CC(=O)N2CCN(S(=O)(=O)Cc3ccccc3)CC2)C(=O)C12CCCCC2,2,5,/,-3,1,/,/
CCC(=O)N(c1nnc(SCC(=O)Nc2ccccc2Cl)s1)C1CC1,0,-1,/,-2,-15,/,/
Cc1ccc(C(=O)Nc2nccc(C)n2)cc1,-1,1,2,8.7*,3,1,-1
O=c1[nH]cccc1-c1nc2ccccc2n1Cc1ccc(F)cc1,1,-4,-1,15*,-1,-2,-3
Cc1cc(C)nc(NS(=O)(=O)c2ccc(NCN3C(=O)c4ccccc4C3=O)cc2)n1,2,6,/,-2,5,/,/
COC(=O)c1cccc(Nc2nc(-c3cccnc3)nc3ccccc23)c1,1,9,0,-4,1,-2,/
Cc1ccc(S(=O)(=O)NC2=NCCCCC2)cc1,0,-6,-1,13*,5,1,-2
O=C(O)c1ccccc1C(=O)Nc1n[nH]c(=S)s1,1,-4,1,8.7*,1,-2,2
CC(=C/c1ccccc1)/C=N/NC(=O)c1cccs1,4,/,-3,16*,/,-3,1
O=C(NCc1ccccc1)Nc1cccn(Cc2ccccc2Cl)c1=O,2,4,-1,9.1*,3,-3,-2

# High-throughput results from PubChem.
